Measured values taken from ChEMBL document CHEMBL1125377, “Phenothiazines as lipid peroxidation inhibitors and cytoprotective agents” (1992).
Converted amounts (≈) assume the structure as drawn.

Species on record: Oryctolagus cuniculus
Experiment: In vitro inhibition of iron-dependent peroxidation of rabbit brain vesicular membrane lipids
Format: functional
How it was run: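 Rabbit brain homogenized 10% w/v in 25 mM Tris-HCl with 0.15 M KCl, pH 7.5, spun 10000g for 15 min. The supernatant was given the agent in DMSO and incubated with ADP (220 μM) and FeCl3 (2 μM) at 37 °C for 1 h; the control was not incubated. TBARS read at 532 nm as MDA against a standard curve. Reported as MIC, the minimum tested concentration giving ≥50% inhibition.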

[1] = Oryctolagus cuniculus, read-out: MIC

SMILES | MIC [µM] | MIC [1] [µM]
CN(C)CCOc1ccc2c(c1)Nc1ccccc1S2.CS(=O)(=O)O | 0.26 | –
CN(C)CCCOc1ccc2c(c1)Nc1ccccc1S2 | – | 0.14 (≈ 0.0421 µg/mL)
CN(C)CCOc1ccc2c(c1C(=O)N(C)C)Nc1ccccc1S2 | – | 2.5 (≈ 0.894 µg/mL)
COc1ccc2c(c1C(=O)NCCN(C)C)Nc1ccccc1S2 | – | 2.6 (≈ 0.893 µg/mL)
NCCOc1ccc2c(c1)Nc1ccccc1S2 | – | 0.18 (≈ 0.0465 µg/mL)
CN(C)CCOc1ccc2c(c1)N(C)c1ccccc1S2 | – | 21 (≈ 6.31 µg/mL)
CN(C)CCOc1ccc2c(c1)Nc1ccccc1S2.Cl | 0.093 | –
OCCN1CCN(CCOc2ccc3c(c2)Nc2ccccc2S3)CC1 | – | 0.068 (≈ 0.0253 µg/mL)
CN(C)CCOc1ccc2c(c1)Sc1ccccc1N2 | – | 0.056 (≈ 0.016 µg/mL)
OCCN1CCN(CCCc2ccc3c(c2)Nc2ccccc2S3)CC1 | – | 0.17 (≈ 0.0628 µg/mL)
CN(C)CCCOc1ccc2c(c1)Sc1ccccc1N2 | – | 0.089 (≈ 0.0267 µg/mL)
CN(C)CCCN1c2ccccc2Sc2ccc(Cl)cc21 [CHLORPROMAZINE] | – | 10 (≈ 3.19 µg/mL)
c1ccc2c(c1)Nc1ccccc1S2 [PHENOTHIAZINE] | – | 0.15 (≈ 0.0299 µg/mL)
